Assay results reported in ChEMBL document CHEMBL1145359, “Synthesis and anticonvulsant activity of 4-(2-(2,6-dimethylphenylamino)-2-oxoethylamino)-N-(substituted)butanamides: a pharmacophoric hybrid approach” (Bioorg Med Chem Lett, 2007).
Active and inactive are the calls of the source.

What was measured:
Mus musculus [1] = assay: Acute neurotoxicity in mouse at 300 mg/kg, ip after 4 hrs by rotarod test; type: toxicity, organism-based; set-up: dose 300 mg/kg, route intraperitoneal; conditions: in vivo
Procedure, shortened: (§1)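 Mice dosed intraperitoneally at 30, 100 and 300 mg/kg; motor impairment scored at 0.5 h and 4 h after dosing. The value recorded is the minimum dose at which the effect appeared in half or more of the mice. A dash means no effect at the top dose of 300 mg/kg. A vehicle-treated control group was included.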

Mus musculus [2] = assay: Anticonvulsant activity against subcutaneous picrotoxin-induced seizure in mouse at 30 mg/kg, ip after 0.5 hrs; type: functional, organism-based; set-up: dose 30 mg/kg
Procedure, shortened: (§2)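 Mice given intraperitoneal doses of 30, 100 and 300 mg/kg, with a vehicle-only control, then challenged with subcutaneous picrotoxin. Protection assessed at 0.5 h and 4 h after dosing. Recorded value is the lowest dose protecting half or more of the animals; a dash means no activity at 300 mg/kg.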

Mus musculus [3] = assay: Anticonvulsant activity against maximal-electroshock-induced seizure in mouse at 100 mg/kg, ip after 0.5 hrs; type: functional, organism-based; set-up: dose 100 mg/kg
Procedure, shortened: (§3)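 Mice received the compound intraperitoneally at 30, 100 or 300 mg/kg and were challenged with maximal electroshock 0.5 h later, scoring prevention of seizure spread. The value recorded is the minimum dose protecting half or more of the mice. A dash means no activity up to 300 mg/kg. A vehicle-treated control group was included.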

Mus musculus [4] = assay: Acute neurotoxicity in mouse at 300 mg/kg, ip after 0.5 hrs by rotarod test; type: toxicity, organism-based; set-up: dose 300 mg/kg, route intraperitoneal; conditions: in vivo; procedure, shortened: as §1
Mus musculus [5] = assay: Anticonvulsant activity against subcutaneous pentylenetetrazole-induced seizure in mouse at 300 mg/kg, ip after 0.5 hrs; type: functional, organism-based; set-up: dose 300 mg/kg
Procedure, shortened: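 Intraperitoneal dosing in mice at 30, 100 or 300 mg/kg, followed 0.5 h later by a subcutaneous pentylenetetrazole challenge, scoring protection against seizures (a seizure-threshold test). The value recorded is the minimum dose active in half or more of the mice. A dash means no activity at 300 mg/kg. A vehicle-treated control group was included.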

Mus musculus [6] = assay: Anticonvulsant activity against subcutaneous picrotoxin-induced seizure in mouse at 30 mg/kg, ip after 4 hrs; type: functional, organism-based; set-up: dose 30 mg/kg; procedure, shortened: as §2
Mus musculus [7] = assay: Anticonvulsant activity against maximal-electroshock-induced seizure in mouse at 300 mg/kg, ip after 0.5 hrs; type: functional, organism-based; set-up: dose 300 mg/kg; procedure, shortened: as §3
Mus musculus [8] = assay: Anticonvulsant activity against subcutaneous picrotoxin-induced seizure in mouse at 100 mg/kg, ip after 4 hrs; type: functional, organism-based; set-up: dose 100 mg/kg; procedure, shortened: as §2
Mus musculus [9] = assay: Anticonvulsant activity against subcutaneous picrotoxin-induced seizure in mouse at 100 mg/kg, ip after 0.5 hrs; type: functional, organism-based; set-up: dose 100 mg/kg; procedure, shortened: as §2
Mus musculus [10] = assay: Anticonvulsant activity against subcutaneous pentylenetetrazole-induced seizure in mouse at 30 mg/kg, ip after 0.5 hrs; type: functional, organism-based; set-up: dose 30 mg/kg
Procedure, shortened: (§4)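 Mice dosed intraperitoneally at 30, 100 and 300 mg/kg, with a vehicle-treated control, then challenged with subcutaneous pentylenetetrazole to detect elevation of seizure threshold. Read 0.5 h after dosing.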

Mus musculus [11] = assay: Anticonvulsant activity against subcutaneous picrotoxin-induced seizure in mouse at 10 mg/kg, ip after 0.5 hrs; type: functional, organism-based; set-up: dose 10 mg/kg
Mus musculus [12] = assay: Acute neurotoxicity in mouse at 100 mg/kg, ip after 4 hrs by rotarod test; type: toxicity, organism-based; set-up: dose 100 mg/kg, route intraperitoneal; conditions: in vivo; procedure, shortened: as §1
Mus musculus [13] = assay: Acute neurotoxicity in mouse at 100 mg/kg, ip after 0.5 hrs by rotarod test; type: toxicity, organism-based; set-up: dose 100 mg/kg, route intraperitoneal; conditions: in vivo; procedure, shortened: as §1
Mus musculus [14] = assay: Anticonvulsant activity against maximal-electroshock-induced seizure in mouse at 30 mg/kg, ip after 0.5 hrs; type: functional, organism-based; set-up: dose 30 mg/kg; procedure, shortened: as §3
Mus musculus [15] = assay: Anticonvulsant activity against subcutaneous picrotoxin-induced seizure in mouse at 300 mg/kg, ip after 4 hrs; type: functional, organism-based; set-up: dose 300 mg/kg; procedure, shortened: as §2
Mus musculus [16] = assay: Anticonvulsant activity against subcutaneous pentylenetetrazole-induced seizure in mouse at 100 mg/kg, ip after 0.5 hrs; type: functional, organism-based; set-up: dose 100 mg/kg; procedure, shortened: as §4

Compound	Activity (Mus musculus [1])	Activity (Mus musculus [2])	Activity (Mus musculus [3])	Activity (Mus musculus [4])	Activity (Mus musculus [5])	Activity (Mus musculus [6])	Activity (Mus musculus [7])	Activity (Mus musculus [8])	Activity (Mus musculus [9])	Activity (Mus musculus [10])	Activity (Mus musculus [11])	Activity (Mus musculus [12])	Activity (Mus musculus [13])	Activity (Mus musculus [14])	Activity (Mus musculus [15])	Activity (Mus musculus [16])
Cc1cccc(C)c1NC(=O)CNCCCC(=O)Nc1ccccc1Br	Active	Active	Active	Active	inactive	Active	–	–	–	–	–	–	–	–	–	–
Cc1cccc(NC(=O)CCCNCC(=O)Nc2c(C)cccc2C)c1	Not Active	Active	–	Active	inactive	–	inactive	Active	–	–	–	–	–	–	–	–
Cc1ccc(NC(=O)CCCNCC(=O)Nc2c(C)cccc2C)c(C)c1	Active	–	Active	Active	Active	–	–	Active	Active	–	–	–	–	–	–	–
Cc1cccc(C)c1NC(=O)CNCCCC(=O)O	Not Active	Active	Active	Active	inactive	–	–	Active	–	–	–	–	–	–	–	–
Cc1cccc(C)c1NC(=O)CCCNCC(=O)Nc1c(C)cccc1C	Not Active	–	Active	Active	–	Active	–	–	–	Active	Active	–	–	–	–	–
CCCCN(CCCC)C(=O)CCCNCC(=O)Nc1c(C)cccc1C	Not Active	Active	Active	Active	inactive	–	–	Active	–	–	–	–	–	–	–	–
O=C1NC(=O)C(c2ccccc2)(c2ccccc2)N1 [PHENYTOIN]	–	–	–	–	inactive	–	–	–	–	–	–	Active	Active	Active	inactive	–
Cc1cccc(C)c1NC(=O)CNCCCC(=O)N1CCN(c2cccc(C(F)(F)F)c2)CC1	Not Active	Active	–	Not Active	inactive	–	inactive	Active	–	–	–	–	–	–	–	–
Cc1cccc(C)c1NC(=O)CNCCCC(=O)Nc1cccc(Cl)c1C	Not Active	–	Active	Active	inactive	–	–	Active	Active	–	–	–	–	–	–	–
Cc1cccc(C)c1NC(=O)CNCCCC(=O)N1CCCCC1	Active	–	Active	–	inactive	–	–	–	Active	–	–	–	Active	–	inactive	–
CCC1(C)CC(=O)NC1=O (centres undefined) [ETHOSUXIMIDE]	Not Active	–	–	Not Active	–	–	inactive	–	–	–	–	–	–	–	inactive	Active
Cc1cccc(C)c1NC(=O)CNCCCC(=O)N1CCC(C)CC1	–	–	–	–	inactive	–	inactive	Active	Active	–	–	Active	Active	–	–	–
Cc1cccc(C)c1NC(=O)CNCCCC(=O)N(c1ccccc1)c1ccccc1	Not Active	–	–	Active	inactive	–	Active	–	Active	–	–	–	–	–	Active	–
CCC1(c2ccccc2)C(=O)NC(=O)NC1=O [PHENOBARBITAL]	Active	Active	Active	–	–	–	–	Active	–	Active	–	–	Active	–	–	–
Cc1cccc(C)c1NC(=O)CNCCCC(=O)Nc1ccccc1	Active	–	Active	Active	inactive	–	–	–	Active	–	–	–	–	–	inactive	–
Cc1cccc(C)c1NC(=O)CNCCCC(=O)N(C)C	Active	–	–	Not Active	inactive	–	inactive	Active	Active	–	–	–	–	–	–	–
